pEC50: −log10 of the molar value. Values after ≈ are worked out from the molar mass of the structure shown.
What was measured:
[1] = target: Human immunodeficiency virus type 1 reverse transcriptase (Human immunodeficiency virus 1) (UniProt Q72547); assay: Inhibition of HIV1 recombinant reverse transcriptase at 210 ug/ml
[2] = Cytotoxicity against human C8166 cells after 72 hrs by MTT method; assay type: cell-based
Outline: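 Supernatant discarded, MTT (5 mg/mL in PBS) added for 4 h, formazan dissolved in 50% DMF–20% SDS, absorbance 595/630 nm. CC50 (50% reduction of viable cells) taken from dose–response curve.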

[3] = Selectivity index, ratio of CC50 for C8166 cells to EC50 for HIV1 3B; assay type: functional
Outline: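 Ratio of CC50 (MTT, uninfected C8166, 72 h) to EC50 (syncytium reduction, HIV-1 IIIB-infected C8166, MOI 0.06, 3 days), both determined in this work.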

[4] = test system: Human immunodeficiency virus 1; assay: Antiviral activity against HIV1 3B in C8166 cells by syncytium reduction assay; assay type: functional, organism-based; settings: Human immunodeficiency virus 1, 3B
Outline: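 C8166 cells (4 × 10⁵/mL) exposed to serial compound concentrations and infected with HIV-1 IIIB at MOI 0.06; zidovudine positive control. After 3 days of culture, syncytia counted per well by inverted microscopy; percent inhibition versus infected untreated control; EC50 is concentration protecting cells from viral cytopathogenicity by 50%.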

[5] = target: Human immunodeficiency virus type 1 reverse transcriptase (Human immunodeficiency virus 1) (UniProt Q72547); assay: Inhibition of HIV1 recombinant reverse transcriptase at 200 ug/ml
[6] = test system: Human immunodeficiency virus; assay: Inhibition of HIV replication in H9 cells; assay type: functional, organism-based; settings: Human immunodeficiency virus 1, H9

| Compound | Inhibition [1] [%] | CC50 at 72 h [2] [µM] | Ratio CC50/EC50 [3] | pEC50 [4] | Inhibition [5] [%] | EC50 [6] [µg/mL] |
| --- | --- | --- | --- | --- | --- | --- |
| CC1NCCc2ccc(O)c(O)c21 (centres undefined) | 48 |  |  |  |  |  |
| Oc1cc2c(cc1O)C(c1ccccc1Cl)NCC2 (centres undefined) |  | > 727 | >14 | 4.29 |  |  |
| COc1cc2c(cc1OC)C(c1ccccc1C)NCC2 (centres undefined) |  | 197 | 4.6 | 4.37 |  |  |
| COc1cc2c(cc1OC)C(c1ccccc1OC)NCC2 (centres undefined) |  | 555 | 12 | 4.34 |  |  |
| Oc1cc2c(cc1O)C(c1ccccc1Br)NCC2 (centres undefined) |  | > 625 | >26 | 4.63 |  |  |
| N#Cc1ccc(C2NCCc3cc(O)c(O)cc32)cc1 (centres undefined) |  | > 752 | >14 | 4.27 |  |  |
| Oc1cc2c(cc1O)C(c1ccc3ccccc3c1)NCC2 (centres undefined) |  | > 687 | >130 | 5.28 | 30 |  |
| COc1ccc(C2NCCc3cc(O)c(O)cc32)c(OC)c1 (centres undefined) |  | > 664 | >14 | 4.33 |  |  |
| COc1cc2c(cc1OC)C(c1ccccc1Cl)NCC2 (centres undefined) |  | 249 | 4.3 | 4.23 |  |  |
| COc1ccccc1C1NCCc2cc(O)c(O)cc21 (centres undefined) |  | > 738 | >18 | 4.37 |  |  |
| COc1ccc(C2NCCc3cc(OC)c(OC)cc32)c(OC)c1 (centres undefined) |  | 227 | 5.2 | 4.36 |  |  |
| COc1cc2c(cc1OC)C(c1ccc(C(F)(F)F)cc1)NCC2 (centres undefined) |  | 30.9 | <1 | 4.56 |  |  |
| COc1cc2c(cc1OC)C(c1ccc3ccccc3c1)NCC2 (centres undefined) |  | 54.6 | 7.9 | 5.16 |  |  |
| COc1cc2c(cc1OC)C(c1ccco1)NCC2 (centres undefined) |  | 572 | 3.8 | 3.82 |  |  |
| COc1cc2c(cc1OC)C(c1ccc(Br)cc1)NCC2 (centres undefined) |  | 37.9 | 2.2 | 4.77 |  |  |
| COc1cc2c(cc1OC)C(c1cccc(Cl)c1)NCC2 (centres undefined) |  | 184 | 5.9 | 4.50 |  |  |
| Oc1cc2c(cc1O)C(c1cccc(Br)c1)NCC2 (centres undefined) |  | > 625 | >12 | 4.27 |  |  |
| COc1cc2c(cc1OC)C(c1ccccc1F)NCC2 (centres undefined) |  | 175 | 2.8 | 4.16 |  |  |
| Oc1cc2c(cc1O)C(c1ccc(C(F)(F)F)cc1)NCC2 (centres undefined) |  | 42.3 | 1.5 | 4.56 |  |  |
| Oc1cc2c(cc1O)C(c1ccccn1)NCC2 (centres undefined) |  | > 826 | >11 | 4.32 |  |  |

| Compound | Inhibition [1] [%] | CC50 at 72 h [2] [µM] | Ratio CC50/EC50 [3] | pEC50 [4] | Inhibition [5] [%] | EC50 [6] [µg/mL] |
| --- | --- | --- | --- | --- | --- | --- |
| Oc1cc2c(cc1O)C(c1ccccc1)NCC2 (centres undefined) |  | > 830 | >12 | 4.17 |  |  |
| Cc1ccccc1C1NCCc2cc(O)c(O)cc21 (centres undefined) |  | > 784 | >13 | 4.21 |  |  |
| Oc1cc2c(cc1O)C(c1cccc3ccccc13)NCC2 (centres undefined) |  | 47.4 | 1.9 | 4.48 |  |  |
| COc1cc2c(cc1OC)C(c1cccc(Br)c1)NCC2 (centres undefined) |  | 107 | 2.4 | 4.36 |  |  |
| COc1cc2c(cc1OC)C(c1cccc3ccccc13)NCC2 (centres undefined) |  | 64.8 | 2.9 | 4.65 |  |  |
| CC1NCCc2cc(O)c(O)cc21 (centres undefined) |  |  |  |  |  | 0.117 (≈ 0.653 µM) |
| COc1cc2c(cc1OC)C(c1ccccc1Br)NCC2 (centres undefined) |  | 89 | 2.8 | 4.50 |  |  |
| COc1cc2c(cc1O)[C@@H](Cc1ccc(O)cc1)NCC2 |  |  |  |  |  | 0.8 (≈ 2.8 µM) |
| COc1cc2c(cc1OC)C(c1ccc(C)cc1)NCC2 (centres undefined) |  | 281 | 4.2 | 4.17 |  |  |
| Oc1cc2c(cc1O)C(c1ccco1)NCC2 (centres undefined) |  | > 866 | >14 | 4.21 |  |  |
| COc1cc2c(cc1OC)C(c1ccccn1)NCC2 (centres undefined) |  | 444 | 2.8 | 3.77 |  |  |
| COc1ccc(C2NCCc3cc(O)c(O)cc32)cc1 (centres undefined) |  | > 738 | >22 | 4.47 |  |  |
| COc1ccc(C2NCCc3cc(OC)c(OC)cc32)cc1 (centres undefined) |  | 312 | 2.5 | 3.90 |  |  |
| COc1cc2c(cc1OC)C(c1ccccc1)NCC2 (centres undefined) |  | 294 | 2.4 | 3.92 |  |  |
| Cc1cn([C@H]2C[C@H](N=[N+]=[N-])[C@@H](CO)O2)c(=O)[nH]c1=O [ZIDOVUDINE] |  | > 749 | >68091 | 7.96 |  |  |
| Cc1ccc(C2NCCc3cc(O)c(O)cc32)cc1 (centres undefined) |  | > 784 | >95 | 5.09 | 28 |  |
| Oc1cc2c(cc1O)C(c1ccc(Br)cc1)NCC2 (centres undefined) |  | > 625 | >18 | 4.44 |  |  |
| Oc1cc2c(cc1O)C(c1ccccc1F)NCC2 (centres undefined) |  | > 772 | >13 | 4.23 |  |  |
| Oc1cc2c(cc1O)C(c1cccc(Cl)c1)NCC2 (centres undefined) |  | > 727 | >159 | 5.34 | 20 |  |

Source: ChEMBL document CHEMBL1144663, “1-Aryl-tetrahydroisoquinoline analogs as active anti-HIV agents in vitro” (Bioorg Med Chem Lett, 2008)
